Screening results as filed in PubChem BioAssay.
Only some compounds are listed: those with a hit (about 2% of all), similar ones and a draw of the others.
XiGFP reactiv = activators of inactive X chromosome reactivation, primary screen, imaging, XiGFP fibroblasts, GFP high-content imaging, set 2 | XiGFP mouse fibroblasts, % GFP-positive cells imaging, 3 d; cells co-treated with 5-aza-dC sensitizer; scaled so ellipticine positive control = 100% | activation, % at 7.58 µM | actives 0.055% (n = 360,000) | AID 743238, 2013;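 active = mean normalized replicate activation at least 10% and every replicate at or above 10%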
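Material: XiGFP fibroblasts, SV40-immortalized. Buffer or medium: DMEM plus 5-aza-dC sensitizer. Compound: single concentration per compound, delivered by pin transfer. Times: 3 days compound exposure. Controls: ellipticine 6 µM.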
CASP6 VEID inh = human caspase-6 inhibitors, primary screen, biochemical, VEID-R110 fluorescence, single point, set 2. AID 686996, 2013. P55212. inhibition, % at 12.5 µM. purified caspase-6, Z-VEID-R110 cleavage fluorescence. actives 0.53% (n = 350,000);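 active = mean inhibition across replicates at least about 35%, with every replicate also reaching that limit, limit read from the data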
Target sequence (P55212 24-179 limits assumed): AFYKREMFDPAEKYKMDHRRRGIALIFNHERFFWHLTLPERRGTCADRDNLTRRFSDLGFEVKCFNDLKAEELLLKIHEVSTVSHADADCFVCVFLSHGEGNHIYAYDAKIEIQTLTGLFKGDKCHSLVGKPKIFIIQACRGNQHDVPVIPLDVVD
Target sequence (P55212 194-293 limits assumed): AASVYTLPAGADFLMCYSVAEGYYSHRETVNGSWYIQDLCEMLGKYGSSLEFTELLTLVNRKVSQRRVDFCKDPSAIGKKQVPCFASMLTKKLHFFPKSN
CaV13 ICDI inh = Disruptors of the CACNA1D IQ motif to Ca2+-dependent inactivation inhibitor domain association, primary screening, Förster resonance energy transfer in intact living … | AID 743397 | actives 0.098% (n = 340,000) | HEK cells, CFP/YFP FRET ICDI-IQ, plate reader, 10 min; percent FRET-ratio fall versus neutral wells | inhibition, % at 12.3 µM;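 active = mean replicate inhibition of at least 30% and at least 1% of replicates passing that level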
FN deposition inh = inhibitors of fibronectin matrix deposition, primary screen, AH1F cells, Alexa488-fibronectin fluorescence, plate reader; inhibition, % at 12.6 µM; actives 0.086% (n = 350,000); AH1F fibroblasts, overnight;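 active = mean inhibition across replicates of 30% or more, regardless of how many single replicates reach that level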
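Material: AH1F fibroblasts assembling fluorescent fibronectin matrix; amount: 10000 AH1F cells/well; medium: DMEM, 2% serum; reagent: Alexa488-fibronectin, 24 nM final in well; dosing: single compound dose, delivered by pin transfer; incubation: 1 h adhesion, overnight exposure; detection: fluorescence after three HBSS washes, excitation 485 nm, emission 525 nm; measure: fibronectin deposition inhibition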
DENV2 CPE = inhibitors of DENV2 cytopathic effect, primary screen, cell-based, plate reader, single concentration | DENV2-infected cells, cytopathic effect rescue | actives 1.7% (n = 350,000) | CPE inhibition, % at 9.99 µM; in the data active = CPE inhibition above about 20%, passing the limit was not always enough; tested in BHK-21 cells
A number is an active result; ! = not confirmed by another sample.

Results for CCCCCC(=O)N/N=C/c1ccc([N+](=O)[O-])o1 ?
CASP6 VEID inh: inactive; CaV13 ICDI inh: inactive; DENV2 CPE: inactive

Results for C[C@@H]1C(=O)N[C@@H](c2ccc(F)cc2)CC=CC[C@H](C)Oc2ccccc2C(=O)N1C (mixture of isomers) ?
XiGFP reactiv: inactive; FN deposition inh: inactive

Results for COCC#Cc1ccc(CC[C@H]2O[C@H]3CC[C@@H](CO)O[C@H]3C[C@@H]2n2cc(C3(O)CCCC3)nn2)cc1 ?
CASP6 VEID inh: inactive; DENV2 CPE: inactive

What do the screens show for `O=C(O)[C@]1(S(=O)(=O)c2ccccc2)C[C@@H]2ON=C(c3cccc(Br)c3)[C@@H]2C1`?
XiGFP reactiv: inactive; CASP6 VEID inh: inactive; CaV13 ICDI inh: inactive; FN deposition inh: inactive; DENV2 CPE: 25

What do the screens show for `CCCNC(=O)N1CC2(CCN(C)CC2)c2c(n(C)c3cc(OC)ccc23)[C@@H]1CO`?
XiGFP reactiv: inactive

Results for CS(=O)(=O)N1[C@@H]2c3ccc(-c4ccc(F)cc4)c(=O)n3C[C@H]1[C@H](CO)[C@H]2C(=O)NCC1CC1 ?
XiGFP reactiv: inactive; CASP6 VEID inh: inactive; DENV2 CPE: 121.2

Results for O=C(CC1CC1)Nc1ccc2c(c1)[C@H]1C[C@@H](CC(=O)N3CCc4ccccc4C3)O[C@@H](CO)[C@H]1O2 ?
XiGFP reactiv: inactive; CASP6 VEID inh: inactive; FN deposition inh: inactive; DENV2 CPE: inactive

How did C[C@@H]1CN([C@H](C)CO)C(=O)Cc2cc(NS(=O)(=O)c3cn(C)cn3)ccc2O[C@H]1CN(C)C do in these assays?
XiGFP reactiv: inactive; CASP6 VEID inh: inactive; DENV2 CPE: inactive

What do the screens show for `CNC[C@H]1Oc2ccc(N(C)C)cc2C(=O)N(C)C[C@H]1C`?
XiGFP reactiv: inactive; FN deposition inh: inactive

How did C[C@H]1CN([C@@H](C)CO)C(=O)Cc2cc(NC(=O)Nc3ccccc3)ccc2O[C@H]1CN(C)S(=O)(=O)c1cccs1 do in these assays?
XiGFP reactiv: inactive; CASP6 VEID inh: inactive; DENV2 CPE: 33.0

How did Cc1ccc(NC(=O)c2ccc3c(c2)OCO3)cc1Cl do in these assays?
XiGFP reactiv: inactive; CASP6 VEID inh: inactive; CaV13 ICDI inh: inactive; FN deposition inh: inactive; DENV2 CPE: 22

How did Cc1cccnc1NC(=O)c1ccc(S(=O)(=O)N2CCCC2)cc1 do in these assays?
XiGFP reactiv: inactive; CASP6 VEID inh: inactive; CaV13 ICDI inh: inactive; FN deposition inh: inactive; DENV2 CPE: 64.6

How did C[C@H]1CN([C@@H](C)CO)C(=O)Cc2cc(NS(C)(=O)=O)ccc2O[C@@H]1CN(C)C(=O)NC1CCCCC1 do in these assays?
XiGFP reactiv: inactive; CASP6 VEID inh: inactive; DENV2 CPE: inactive

How did NS(=O)(=O)c1ccc(NC(=O)/C=C/c2ccco2)cc1 do in these assays?
XiGFP reactiv: inactive; CASP6 VEID inh: 54.1; CaV13 ICDI inh: inactive; FN deposition inh: inactive; DENV2 CPE: inactive

Results for COc1ccc(NS(=O)(=O)c2cccs2)cn1 ?
XiGFP reactiv: inactive; CASP6 VEID inh: inactive; CaV13 ICDI inh: inactive; FN deposition inh: inactive; DENV2 CPE: 23.6

Results for C[C@H](CO)N1C[C@H](C)[C@H](CN(C)C(=O)c2ccccc2)OCCCC[C@H](C)Oc2ccc(NC(=O)Nc3ccc(C(F)(F)F)cc3)cc2C1=O ?
XiGFP reactiv: inactive; CASP6 VEID inh: inactive; DENV2 CPE: 59

How did O=C(NCc1ccc(S(=O)(=O)Nc2ccccc2Cl)s1)c1ccccc1 do in these assays?
XiGFP reactiv: inactive; CASP6 VEID inh: inactive; CaV13 ICDI inh: inactive; FN deposition inh: inactive; DENV2 CPE: inactive

Results for O=C1C=C(C2CCCCC2)C(=O)c2ccccc21 ?
XiGFP reactiv: inactive; CASP6 VEID inh: 50; CaV13 ICDI inh: inactive; FN deposition inh: inactive; DENV2 CPE: inactive

How did C[C@H]1CN([C@@H](C)CO)C(=O)c2cc(NC(=O)C3CC3)ccc2O[C@H]1CN(C)S(=O)(=O)c1cn(C)cn1 do in these assays?
XiGFP reactiv: inactive; CASP6 VEID inh: inactive; DENV2 CPE: inactive

How did C[C@@H]1CN([C@H](C)CO)S(=O)(=O)c2ccc(-c3cccnc3)cc2O[C@@H]1CN(C)C(=O)C1CCCCC1 do in these assays?
XiGFP reactiv: inactive; CASP6 VEID inh: inactive; DENV2 CPE: inactive

How did N#CC(C#N)=C1C=CC=CN1/C(=C\c1ccccc1)C(=O)c1cccs1 do in these assays?
XiGFP reactiv: inactive; CASP6 VEID inh: inactive; CaV13 ICDI inh: 63; FN deposition inh: inactive; DENV2 CPE: inactive

Results for CCOC(=O)Cc1nnc(NC(=O)C(CC)Sc2nc(C)cc(=O)[nH]2)s1 (stereo not drawn) ?
XiGFP reactiv: inactive; CASP6 VEID inh: 43; CaV13 ICDI inh: inactive; FN deposition inh: inactive; DENV2 CPE: inactive

Results for COC(=O)c1c(-c2ccc(OC)cc2)sc2cc3c(cc12)OCO3 ?
XiGFP reactiv: inactive; CASP6 VEID inh: inactive; CaV13 ICDI inh: inactive; FN deposition inh: inactive; DENV2 CPE: 20.5

How did CC1(C(=O)NS(C)(=O)=O)CCN1C(=O)C/C=C/c1ccccc1 (stereo not drawn) do in these assays?
XiGFP reactiv: inactive; CASP6 VEID inh: inactive; CaV13 ICDI inh: inactive; FN deposition inh: inactive; DENV2 CPE: 61

Results for CC(=O)Nc1ccc2c(c1)C(=O)N(C)C[C@@H](C)[C@@H](CN(C)C(C)=O)O2 ?
XiGFP reactiv: inactive; FN deposition inh: inactive

How did CCc1ccc(S(=O)(=O)/N=C2\C=C(Nc3cccc(C(=O)O)c3)C(=O)c3ccccc32)cc1 do in these assays?
XiGFP reactiv: inactive; CASP6 VEID inh: 100; CaV13 ICDI inh: inactive; FN deposition inh: inactive; DENV2 CPE: inactive

How did CCCC(=O)n1nc(-c2cccnc2)nc1NCc1ccc(OC)cc1 do in these assays?
XiGFP reactiv: inactive; CASP6 VEID inh: 39; CaV13 ICDI inh: inactive; DENV2 CPE: inactive

How did CO[C@@H]1CN(C)C(=O)c2cc(NC(=O)c3cnccn3)ccc2OC[C@H](C)N(CC2CC2)C[C@H]1C do in these assays?
XiGFP reactiv: inactive; CASP6 VEID inh: inactive; FN deposition inh: inactive; DENV2 CPE: inactive

What do the screens show for `O=S(=O)(c1cccc(F)c1)N1CC[C@H]2[C@H](CO)Nc3ccc(C#Cc4cccc(F)c4)cc3[C@H]21`?
XiGFP reactiv: inactive; FN deposition inh: inactive

How did c1ccc(-c2csc(-c3ccncc3)n2)cc1 do in these assays?
CASP6 VEID inh: inactive; CaV13 ICDI inh: inactive; FN deposition inh: inactive; DENV2 CPE: inactive
